Among the data in ChEMBL document CHEMBL4311965, “Antimicrobial activity of amphipathic α,α-disubstituted β-amino amide derivatives against ESBL - CARBA producing multi-resistant bacteria; effect of halogenation, lipophilicity and cationic character” (Eur J Med Chem, 2019) are solubility, MIC and EC50 values, retold here.

Usually MIC stands for the lowest concentration that inhibits growth of the organism. For orientation: EC50 means the concentration that produces a half-maximal response.

Data set [1] can be described thus: Aqueous solubility of the compound in DMSO. It is filed as physicochemical.
Data set [2] has as its system Enterococcus faecium. Briefly: Antibacterial activity against multidrug-resistant Enterococcus faecium 50673722 cultured in BHIB medium assessed as reduction in bacterial growth incubated for 24 hrs by microdilution susceptibility test. It is filed as functional. The conditions noted are these: Enterococcus faecium, 50673722, 24 h. The method, boiled down: (§1)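 Enterococci grown in Brain Heart Infusion broth, otherwise broth microdilution per CLSI M07-A9 (modified). Concentrated DMSO stocks kept at r.t. and diluted in double-distilled water, final DMSO <1%. Inoculum 1–1.2 x 10⁶ cells/mL mixed 1:1 with compound. 37 °C, 24 h, four parallels. OD₆₀₀ read-out, lowest concentration with no growth.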
For orientation: In broth dilution the organism is exposed to a series of concentrations in liquid medium.

In data set [3] the test system is Escherichia coli. Briefly: Antibacterial activity against Escherichia coli ATCC 25922 cultured in MHB medium assessed as no bacterial growth incubated at 37 degC for 24 hrs by microdilution susceptibility test. It is filed as functional. The settings on record: ATCC 25922, 24 h. In a few lines:
(§2)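 Broth microdilution per CLSI M07-A9 with modifications. Inoculum about 2.5–3 x 10⁴ cells/mL in Mueller-Hinton broth, mixed 1:1 with test derivative. DMSO stocks diluted in double-distilled water, final DMSO <1%. Incubation 24 h at 37 °C (20 °C for C. glutamicum). Growth and sterility controls included; oxytetracycline reference.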

Data set [4] concerns Acinetobacter baumannii. Briefly: Antibacterial activity against multidrug-resistant Acinetobacter baumannii K12-21 producing oxcillinase-58 cultured in MHB medium assessed as reduction in bacterial growth incubated for 24 hrs by microdilution susceptibility test. It is filed as functional. The conditions noted are these: K12-21, 24 h. The method, boiled down:
(§3)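 Broth microdilution per CLSI M07-A9 (modified). Working solutions made from concentrated DMSO stocks kept at r.t., diluted in double-distilled water, final DMSO <1%. Inoculum 1–1.2 x 10⁶ cells/mL in Mueller-Hinton broth, mixed 1:1 with compound. 37 °C, 24 h, four parallels. Read as OD₆₀₀. Where precipitation left residual OD, the point of major OD decrease was taken as the inhibitory concentration.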

In data set [5] the test system is Escherichia coli. Briefly: Antibacterial activity against multidrug-resistant Escherichia coli 50676002 producing New Delhi metallo-beta-lactamase-1 cultured in MHB medium assessed as reduction in bacterial growth incubated for 24 hrs by microdilution susceptibility test. It is filed as functional. The conditions noted are these: Escherichia coli, 50676002, 24 h. In a few lines: as §3

For data set [6], the system named is Pseudomonas aeruginosa. The data set can be described thus: Antibacterial activity against multidrug-resistant Pseudomonas aeruginosa K34-7 producing Verona integron encoded metallo beta-lactamse-2 cultured in MHB medium assessed as reduction in bacterial growth incubated for 24 hrs by microdilution susceptibility test. It is filed as functional. The settings on record: K34-7, 24 h. In a few lines: as §3

The subject of data set [7] is Acinetobacter baumannii. The data set can be described thus: Antibacterial activity against multidrug-resistant Acinetobacter baumannii K63-58 producing oxcillinase-23 cultured in MHB medium assessed as reduction in bacterial growth incubated for 24 hrs by microdilution susceptibility test. It is filed as functional. The settings on record: K63-58, 24 h. In a few lines: as §3

In data set [8] the test system is Enterococcus faecium. Briefly: Antibacterial activity against multidrug-resistant Enterococcus faecium K36-18 cultured in BHIB medium assessed as reduction in bacterial growth incubated for 24 hrs by microdilution susceptibility test. The data set is classed as functional. The conditions noted are these: K36-18, 24 h. The method, boiled down:
as §1

Data set [9] has as its system Staphylococcus aureus. Briefly: Antibacterial activity against multidrug-resistant Staphylococcus aureus 85/2082 cultured in MHB medium assessed as reduction in bacterial growth incubated for 24 hrs by microdilution susceptibility test. The data set is classed as functional. The conditions noted are these: 85/2082, 24 h. In a few lines:
as §3

Data set [10] relates to Staphylococcus aureus. Briefly: Antibacterial activity against Staphylococcus aureus ATCC 9144 cultured in MHB medium assessed as no bacterial growth incubated at 37 degC for 24 hrs by microdilution susceptibility test. It is filed as functional. The settings on record: ATCC 9144, 24 h. The method, boiled down: as §2
For data set [11], the system named is Pseudomonas aeruginosa. The data set can be described thus: Antibacterial activity against multidrug-resistant Pseudomonas aeruginosa K34-73 producing Verona integron encoded metallo beta-lactamse-4 cultured in MHB medium assessed as reduction in bacterial growth incubated for 24 hrs by microdilution susceptibility test. The settings on record: K34-73, 24 h. It is filed as functional. The method, boiled down: as §3

For data set [12], the system named is Staphylococcus aureus. Briefly: Antibacterial activity against multidrug-resistant Staphylococcus aureus NCTC 10442 cultured in MHB medium assessed as reduction in bacterial growth incubated for 24 hrs by microdilution susceptibility test. It is filed as functional. The conditions noted are these: NCTC 10442, 24 h. In a few lines: as §3
Data set [13] deals with Staphylococcus aureus. Briefly: Antibacterial activity against multidrug-resistant Staphylococcus aureus N315 cultured in MHB medium assessed as reduction in bacterial growth incubated for 24 hrs by microdilution susceptibility test. It is filed as functional. The settings on record: N315, 24 h. The method, boiled down: as §3
In data set [14] the test system is Klebsiella pneumoniae. The data set can be described thus: Antibacterial activity against multidrug-resistant Klebsiella pneumoniae 50625602 producing oxcillinase-245 cultured in MHB medium assessed as reduction in bacterial growth incubated for 24 hrs by microdilution susceptibility test. It is filed as functional. The settings on record: Klebsiella pneumoniae, 50625602, 24 h. The method, boiled down:
as §3

Data set [15] deals with MRC5. The data set can be described thus: Cytotoxicity against human MRC5 cells assessed as reduction in cell viability incubated for 4 hrs by CellTiter 96 Aqueous One Solution Reagent based assay. The conditions noted are these: MRC5, 4 h. In a few lines:
(§4)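 HepG2 and MRC-5 cells seeded at 35 000 and 15 000 cells/well respectively, then held overnight at 37 °C, 5% CO₂. Compounds in serum-free MEM Earle's applied for 4 h. MTS reagent (CellTiter 96 AQueous One) added for a further 1 h, absorbance read at 485 nm. Survival expressed relative to medium (negative) and Triton X-100 (positive) controls.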

The test system of data set [16] is Enterococcus faecium. Briefly: Antibacterial activity against multidrug-resistant Enterococcus faecium TUH50-22 cultured in BHIB medium assessed as reduction in bacterial growth incubated for 24 hrs by microdilution susceptibility test. The data set is classed as functional. The settings on record: TUH50-22, 24 h. The method, boiled down:
as §1

In data set [17] the test system is HepG2. The data set can be described thus: Cytotoxicity against human HepG2 cells assessed as reduction in cell viability incubated for 4 hrs by CellTiter 96 Aqueous One Solution Reagent based assay. The settings on record: HepG2, 4 h. The method, boiled down: as §4

≈ marks a conversion by molar mass, not a printed value.

Take `NCCNC(=O)C(CN)(Cc1ccc(C(F)(F)F)cc1)Cc1ccc(C(F)(F)F)cc1`: the solubility result in [1] was “Soluble”. In addition, the MIC was 16 µg/mL (≈ 35.8 µM) in data set [2]; 16 µg/mL (≈ 35.8 µM) in [3]; greater than 32 µg/mL in [4]; greater than 32 µg/mL in data set [5]; greater than 32 µg/mL in data set [6]; greater than 32 µg/mL in data set [7]. Also, the MIC was 16 µg/mL (≈ 35.8 µM) in data set [8]; greater than 32 µg/mL in data set [9]; 8 µg/mL (≈ 17.9 µM) in [10]; greater than 32 µg/mL in data set [11]; greater than 32 µg/mL in data set [12]; greater than 32 µg/mL in [13]. In addition, the MIC was 32 µg/mL (≈ 71.5 µM) in [14] and 8 µg/mL (≈ 17.9 µM) in data set [16]. The EC50 in [15] amounted to 16 µg/mL (≈ 35.8 µM).
Take `NCCNC(=O)C(CN)(Cc1ccc(F)c2ccccc12)Cc1ccc(F)c2ccccc12`: the solubility entry in [1] is “Soluble”. Further, the MIC was 16 µg/mL (≈ 35.8 µM) in data set [2]; 4 µg/mL (≈ 8.94 µM) in [3]; 32 µg/mL (≈ 71.5 µM) in data set [4]; 8 µg/mL (≈ 17.9 µM) in data set [5]; greater than 32 µg/mL in [6]; 16 µg/mL (≈ 35.8 µM) in data set [7]. Also, the MIC in data set [8] came to 16 µg/mL (≈ 35.8 µM); in [9] it was 8 µg/mL (≈ 17.9 µM); in [10], 4 µg/mL (≈ 8.94 µM); in [11] it was 32 µg/mL (≈ 71.5 µM); in data set [12] it was 8 µg/mL (≈ 17.9 µM); in data set [13], 16 µg/mL (≈ 35.8 µM). Further, the minimum inhibitory concentration (MIC) in [14] and in [16] was 8 µg/mL (≈ 17.9 µM) in each case. The EC50 in data set [17] was 12 µg/mL (≈ 26.8 µM); in data set [15], 4 µg/mL (≈ 8.94 µM).
Consider `N=C(N)NCCNC(=O)C(CNC(=N)N)(Cc1cc(C(F)(F)F)cc(C(F)(F)F)c1)Cc1cc(C(F)(F)F)cc(C(F)(F)F)c1`, for which the MIC is 8 µg/mL (≈ 12 µM) in [2]; 4 µg/mL (≈ 5.99 µM) in data set [3]; greater than 32 µg/mL in data set [4]; 32 µg/mL (≈ 47.9 µM) in [5]; 32 µg/mL (≈ 47.9 µM) in data set [6]; greater than 32 µg/mL in [7]. Besides, the MIC in data set [8] amounted to 8 µg/mL (≈ 12 µM); in [9], 8 µg/mL (≈ 12 µM); in [10], 2 µg/mL (≈ 3 µM); in data set [11], 16 µg/mL (≈ 24 µM); in [12] it was 8 µg/mL (≈ 12 µM); in data set [13] it was 4 µg/mL (≈ 5.99 µM). In addition, the MIC is greater than 32 µg/mL in data set [14] and 4 µg/mL (≈ 5.99 µM) in data set [16]. Also, the EC50 in data set [17] and in [15] was greater than 64 µg/mL throughout.
With `N=C(N)NCCNC(=O)C(CNC(=N)N)(Cc1ccc(F)c2ccccc12)Cc1ccc(F)c2ccccc12`, the MIC in [2] is 16 µg/mL (≈ 30.1 µM); in [3] it was 16 µg/mL (≈ 30.1 µM); in data set [4], greater than 32 µg/mL; in [5] it was 32 µg/mL (≈ 60.2 µM); in data set [6], greater than 32 µg/mL; in [7], greater than 32 µg/mL. Also, the MIC in data set [8] was 16 µg/mL (≈ 30.1 µM); in data set [9], 4 µg/mL (≈ 7.52 µM); in [10] it was 2 µg/mL (≈ 3.76 µM); in [11], greater than 32 µg/mL; in data set [12], 4 µg/mL (≈ 7.52 µM); in [13], 4 µg/mL (≈ 7.52 µM). In addition, the minimal inhibitory concentration (MIC) in [14] was greater than 32 µg/mL; in data set [16], 8 µg/mL (≈ 15 µM).
For the compound `NCCNCC(CN)(Cc1ccc(F)c2ccccc12)Cc1ccc(F)c2ccccc12`, the MIC was found to be 4 µg/mL (≈ 9.23 µM) in data set [2]; 4 µg/mL (≈ 9.23 µM) in [3]; 8 µg/mL (≈ 18.5 µM) in [4]; 8 µg/mL (≈ 18.5 µM) in [5]; 16 µg/mL (≈ 36.9 µM) in data set [6]; 8 µg/mL (≈ 18.5 µM) in [7]. Further, the MIC in [8] stood at 4 µg/mL (≈ 9.23 µM); in data set [9], 4 µg/mL (≈ 9.23 µM); in [10], 2 µg/mL (≈ 4.61 µM); in data set [11], 16 µg/mL (≈ 36.9 µM); in data set [12] it was 4 µg/mL (≈ 9.23 µM); in data set [13], 4 µg/mL (≈ 9.23 µM). For the same compound, the MIC was determined as 8 µg/mL (≈ 18.5 µM) in [14] and 4 µg/mL (≈ 9.23 µM) in data set [16]. Besides, the EC50 came out at 12 µg/mL (≈ 27.7 µM) in data set [17] and 9 µg/mL (≈ 20.8 µM) in data set [15].
